TCR-CD3 inh = blocks the human TCR-CD3 interaction; 0.37% of 360,000 active; inhibition, % at 9.4 µM; TAMRA-labeled TCR probe fluorescence, biochemical; AID 651800;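 also: recombinant mutant TCR 2C K166C tagged with TAMRA read by polarization; 0% = receptor in buffer alone and 100% = receptor with positive control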
HTRA1 inh = inhibitors of human serine peptidase HTRA1; Q92743; recombinant HTRA1, FP-rhodamine activity-based probe, fluorescence polarization; inhibition, % at 5.96 µM; 0.5% of 340,000 active; in the data active = inhibition above about 36%;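 also: 0% = enzyme with DMSO and 100% = wells lacking enzyme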
pPAFAH FP inh = pPAFAH (human) enzyme inhibition; Q13093; recombinant pPAFAH, FP-rhodamine probe fluorescence polarization; inhibition, % at 3.39 µM; 1.5% of 330,000 active; AID 463082;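 active = inhibition above the mean inhibition across the screen plus 3 SD, cut at about 25% in these data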;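 also: inhibitors block binding of the rhodamine activity-based probe so polarization drops; 0% = enzyme with DMSO and 100% = wells lacking pPAFAH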
SIAE inh = human SIAE inhibition, primary screen; Q9HAT2; SIAE FP-Rh probe binding, fluorescence polarization; inhibition, % at 9.66 µM; 0.69% of 370,000 active;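 active = inhibition above a cutoff: mean of compounds within the control limits plus 3 SD of those, cut at about 17% in these data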;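 also: 0% = plate median of compound wells and 100% = probe without SIAE protein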
Target sequence (Q9HAT2 whole entry, looked up): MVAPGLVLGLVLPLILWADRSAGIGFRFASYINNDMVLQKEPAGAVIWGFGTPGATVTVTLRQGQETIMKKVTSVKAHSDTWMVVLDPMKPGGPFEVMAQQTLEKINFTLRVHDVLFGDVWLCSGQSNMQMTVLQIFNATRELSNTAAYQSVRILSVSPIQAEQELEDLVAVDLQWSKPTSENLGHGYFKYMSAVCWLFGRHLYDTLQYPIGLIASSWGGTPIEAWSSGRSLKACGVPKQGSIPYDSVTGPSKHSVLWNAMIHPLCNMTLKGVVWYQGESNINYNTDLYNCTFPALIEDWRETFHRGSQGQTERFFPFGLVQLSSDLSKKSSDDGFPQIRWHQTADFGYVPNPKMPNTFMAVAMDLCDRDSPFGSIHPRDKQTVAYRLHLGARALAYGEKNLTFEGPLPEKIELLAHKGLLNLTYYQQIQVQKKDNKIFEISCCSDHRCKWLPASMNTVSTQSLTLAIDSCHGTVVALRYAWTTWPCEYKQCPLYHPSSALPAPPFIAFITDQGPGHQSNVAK
mABHD4 FP = inhibits mouse alpha/beta hydrolase domain 4 | Q8VD66 | purified mABHD4, FP-Rh probe fluorescence polarization | inhibition, % at 8.92 µM | 0.54% of 370,000 active;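 active = inhibition exceeding the mean over every tested compound plus 3 SD, cut at about 30% in these data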;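 also: 0% = plate median of compound wells and 100% = S159A mutant with DMSO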
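Material: mouse ABHD4 enzyme, wild type; Benchmarks: S159A mutant high control, sample median low control; Buffer or medium: HEPES pH 7.0, NaCl, Pluronic buffer; Signal: fluorescence polarization; Read-out: percent inhibition of probe binding, normalized to plate controls; Timing: pre-incubation 45 min, probe exposure 60 min, at 25 °C; Dosing: 8.92 µM, single dose.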
BSA probe FL = interferes with TAMRA-BSA probe, flagging TCR-CD3 hits; inhibition, % at 9.4 µM; AID 652035; shares compounds with TCR-CD3 inh; TAMRA-labeled BSA probe fluorescence counterscreen; 10% of 1,200 active; in the data active = inhibition above about 23%;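 also: 0% = buffer low control and 100% = reference high control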
TCR-CD3 inh conf = TCR-CD3 interaction inhibition, confirmation; shares compounds with TCR-CD3 inh; TAMRA-labeled TCR probe fluorescence binding assay; inhibition, % at 9.4 µM; 48% of 1,200 active
mABHD4 conf = confirmation of mouse ABHD4 inhibitors; shares compounds with mABHD4 FP; purified mABHD4, FP-Rh probe fluorescence polarization; inhibition, % at 8.92 µM; 55% of 1,800 active; AID 720658;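 active = mean inhibition across replicates above the hit cutoff set in the primary screen, cut at about 30% in these data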;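 also: 0% = wild-type ABHD4 with DMSO and 100% = catalytically dead S159A mutant with DMSO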
* = called active by the depositor; · = no result given. The list is not random: actives were taken first. Their share in the collection is about 2.3%. Rule as the data show it, unless noted: active = inhibition above about 19%; inactive = the rest.

SMILES	TCR-CD3 inh	HTRA1 inh	pPAFAH FP inh	SIAE inh	mABHD4 FP	BSA probe FL	TCR-CD3 inh conf	others
O=C(N[C@@H](Cc1ccccc1)c1nc2ccccc2[nH]1)c1ccc([N+](=O)[O-])cc1	5	·	·	5	-6	·	·
O=C(COC(=O)CCCCCN=C1NS(=O)(=O)c2ccccc21)Nc1ccc(Cl)c(Cl)c1	19*	-76	-6	-119	1	7	10
C/C(=N\NC(=O)COc1ccccc1-c1ccccc1)c1ccc(O)cc1O	19*	-33	13	7	-10	-12	29*
O=C(NNC(=S)NC(=O)c1cccc([N+](=O)[O-])c1)c1ccc(O)cc1	20*	13	1	-1	10	-2	34*
CCC(c1nnnn1-c1ccc2c(c1)OCCO2)N1CCN(c2cccc(C)c2C)CC1 (stereo not drawn)	-1	·	·	-3	2	·	·
Cc1cccc(-c2cccc3c4c([nH]c23)[C@@H]2C[C@H]3[C@@H](C(=O)N2CC4)[C@H](C)ON3C)c1	·	·	·	-3	6	·	·
CCc1nc2ccc(C(=O)N(C)CCCN(C)C)cn2c1N(C=O)CCC(C)C	3	·	·	4	2	·	·
Cc1ccccc1N1CC(=O)N(c2ccccc2C)CC1=O	5	2	-5	1	-2	·	·
Cc1cc([N+](=O)[O-])cc(/C=N/n2c(C)nc3ccccc3c2=O)c1O	45*	6	11	10	1	-15	45*
O=[N+]([O-])c1ccc(O)c2cccnc12	2	-3	0	4	5	·	·
Cc1cc(C(=O)N/N=C/c2cc(Cl)cc([N+](=O)[O-])c2O)n[nH]1	28*	13	13	-4	19	-6	34*
CC(=O)NNC(=O)c1sc(=S)n2c1[nH]c(=O)c1sccc12	29*	12	33*	-9	20	-2	9
Nc1ccc2nc3c(=O)n(CCc4ccccc4)c(=O)[nH]c3nc2c1	27*	·	17	15	40*	26*	21*	mABHD4 conf=30*
Cc1ccc(F)c(S(=O)(=O)NC(=O)C2(C)CCN2C(=O)c2ccc(C(F)(F)F)nc2C)c1 (stereo not drawn)	0	·	·	2	-2	·	·
C=CCNC(=S)NNC(=O)c1cccn(Cc2ccc(Cl)cc2)c1=O	36*	11	-3	5	17	-7	18
COc1ccc(N2C(=O)CCC2=O)cc1	-3	0	0	0	-1	·	·
O=C(CCc1ccc(S(=O)(=O)N2CCOCC2)cc1)Nc1cc(Cl)ccc1N1CCOCC1	21*	1	8	7	-2	6	3
C[C@H](NC(=O)c1nc[nH]c1C(=O)N[C@@H](CCCCNC(=O)OC(C)(C)C)C(=O)OC(C)(C)C)C(=O)OCc1ccccc1	27*	-36	8	-14	-29	1	3
CC(=O)N(C)c1ccc(N=Cc2cc3c(cc2[N+](=O)[O-])OCO3)cc1	8	10	7	13	28	·	·
CCCCn1nnnc1SCC(=O)N1CCCC1	21*	-7	2	5	7	4	3
COc1ccc2nc(-c3ccccn3)[nH]c2c1	-13	33	-3	-1	-9	·	·
O=C(O)CCCCCNC(=O)c1ccncc1	1	5	10	-2	0	·	·
c1ccc(COc2ncnc3c2ncn3CCCNCC(c2ccccc2)c2ccccc2)cc1	4	-40	·	-1	12	·	·
NS(=O)(=O)c1cccc(C(=O)NC2CCSc3ccccc32)c1 (stereo not drawn)	1	-7	4	3	-4	·	·
Oc1ccc(C(=S)N2CCCC2)cc1	-2	2	4	-2	-5	·	·
CN1C(=O)c2cc(NC(=O)c3ccccc3)ccc2OC[C@H]2O[C@@H](CC(=O)NCC3CC3)CC[C@@H]21	·	·	·	5	13	·	·
O=[N+]([O-])c1ccc(N=NNc2ccccc2)cc1	·	16	6	·	·	·	·
O=C(NCCCN1CCCC1=O)c1ccc(OCc2ccccc2)cc1	2	-4	-4	1	-9	·	·
